Results reported in ChEMBL document CHEMBL4017507 (J Med Chem, 2017).

Tests used:
[1] = system: Human alphaherpesvirus 3; assay: Antiviral activity against Varicella-Zoster virus OKA infected in human HEL cells assessed as inhibition of virus-induced cytopathic effect; format: functional, cell-based; details: Human alphaherpesvirus 3, strain Oka vaccine
Outline: (§1)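 Confluent HEL fibroblast cultures were inoculated with 20 PFU of VZV in the presence of varying compound concentrations. Plaque formation was recorded once untreated infected controls reached completion.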

[2] = Cytotoxicity against human HEL cells assessed as alteration to cell morphology by microscopic analysis; format: cell-based
Outline: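 Minimal cytotoxic concentration is the compound concentration giving a microscopically visible alteration of HEL cell morphology, scored in the antiviral assay cultures.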

[3] = system: Human immunodeficiency virus 1; assay: Antiviral activity against HIV1 X4LAI.04 infected in human tonsillar tissues assessed as inhibition of virus-induced cytopathic effect by p24gag-based luminex assay; format: functional; details: Human immunodeficiency virus 1, X4LAI.04
Outline: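 Tonsillectomy tissue blocks of 2–3 mm³ were cultured on collagen sponge gels at the air–liquid interface, 27 blocks per donor per condition. Blocks were pretreated with compound overnight, infected with HIV-1 X4LAI.04 and cultured 12 days, with drug replenished at each medium change every 3 days. Medium p24 was measured by Luminex. Inhibition was calculated against untreated tissue, and EC50 was derived from it.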

[4] = system: Human alphaherpesvirus 2; assay: Antiviral activity against Herpes simplex virus 2 G infected in human HEL cells assessed as inhibition of virus-induced cytopathic effect; format: functional, cell-based; details: Human alphaherpesvirus 2, strain G
Outline: (§2)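 Confluent HEL fibroblast monolayers were inoculated in 96-well plates with 100 CCID50 of virus in the presence of serially varied compound concentrations. Cytopathicity was scored once untreated infected controls reached full CPE.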

[5] = system: Human betaherpesvirus 5; assay: Antiviral activity against human cytomegalovirus Davis infected in human HEL cells assessed as inhibition of virus-induced cytopathic effect; format: functional, cell-based; details: Human betaherpesvirus 5, Davis; outline: as §2
[6] = system: HEL; assay: Cytotoxicity against human HEL cells assessed as cell growth inhibition by cell counting method; format: cell-based
[7] = system: MT4; assay: Cytotoxicity against human MT4 cells assessed as reduction in cell viability by cell counting method; format: cell-based
Outline: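 MT-4 cultures, untreated or treated, were assessed with an automated cell counter using propidium iodide staining to enumerate total and dead cells.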

[8] = system: Human alphaherpesvirus 1; assay: Antiviral activity against ACV-resistant thymidine kinase deficient Herpes simplex virus 1 KOS infected in human HEL cells assessed as inhibition of virus-induced cytopathic effect; format: functional, cell-based; details: Human alphaherpesvirus 1, KOS; outline: as §2
[9] = system: Human betaherpesvirus 5; assay: Antiviral activity against human cytomegalovirus AD-169 infected in human HEL cells assessed as inhibition of virus-induced cytopathic effect; format: functional, cell-based; details: Human betaherpesvirus 5, AD-169, HEL; outline: as §2
[10] = system: Human immunodeficiency virus 1; assay: Antiviral activity against HIV1 X4LAI.04 infected in human MT4 cells assessed as decrease in viral replication by p24gag-based luminex assay; format: functional, cell-based; details: Human immunodeficiency virus 1, X4LAI.04, MT4
Outline: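 10^6 MT-4 cells were infected with HIV-1 X4LAI.04 (7 ng p24) for 2 h at 37 °C, then washed with PBS and resuspended. Compounds were added and cultures were kept 3 days at 37 °C. Supernatant p24 was measured by bead-based Luminex. Inhibition was calculated as (1 − p24 treated/p24 untreated) × 100, and EC50 was derived from it.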

[11] = system: CCRF-CEM; assay: (§3) Cytostatic activity human CEM cells assessed as reduction in cell viability after 72 hrs by cell counting method; format: cell-based; details: ccrf-cem, 72 h
Outline: (§4)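 (5–7.5) × 10^? CEM cells per well were grown with compound for 72 h at 37 °C under humidified CO2. Cells were counted in a Coulter counter.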

[12] = system: Human alphaherpesvirus 1; assay: Antiviral activity against Herpes simplex virus 1 KOS infected in human HEL cells assessed as inhibition of virus-induced cytopathic effect; format: functional, cell-based; details: Human alphaherpesvirus 1, KOS; outline: as §2
[13] = system: Human alphaherpesvirus 3; assay: Antiviral activity against thymidine kinase deficient Varicella-Zoster virus 07-1 infected in human HEL cells assessed as inhibition of virus-induced cytopathic effect; format: functional, cell-based; details: Human alphaherpesvirus 3, 07-1, HEL; outline: as §1
[14] = Drug metabolism assessed as carboxypeptidase Y (unknown origin)-mediated metabolite 81 peak measured after 14 hrs by [31P]-NMR spectroscopic analysis; format: ADME; details: human
[15] = Drug metabolism assessed as carboxypeptidase Y (unknown origin)-mediated metabolite 79 formation measured after 14 hrs by [31P]-NMR spectroscopic analysis; format: ADME; details: human
[16] = Drug metabolism assessed as carboxypeptidase Y (unknown origin)-mediated metabolite 81 formation measured after 24 hrs by [31P]-NMR spectroscopic analysis; format: ADME; details: human
[17] = Drug metabolism assessed as carboxypeptidase Y (unknown origin)-mediated metabolite 81 peak measured with in 1 hr by [31P]-NMR spectroscopic analysis; format: ADME; details: human
[18] = Selectivity index, ratio of IC50 for human MT4 cells to EC50 for HIV1 X4LAI.04; format: toxicity; details: read-out: Ratio IC50/EC50
[19] = Drug metabolism assessed as carboxypeptidase Y (unknown origin)-mediated metabolite 81 peak measured after 15 mins by [31P]-NMR spectroscopic analysis; format: ADME; details: human
[20] = Drug metabolism assessed as carboxypeptidase Y (unknown origin)-mediated metabolite 79 formation measured after 15 mins by [31P]-NMR spectroscopic analysis; format: ADME; details: human
[21] = as §3; format: cell-based, CCRF-CEM; details: CEM cells (CCRF-CEM); outline: as §4

| Structure (SMILES) | EC50 [1] [µM] | MCC [2] [µM] | EC50 [3] [µM] | EC50 [4] [µM] | EC50 [5] [µM] | CC50 [6] [µM] | IC50 [7] [µM] | EC50 [8] [µM] | EC50 [9] [µM] | EC50 [10] [µM] | CC50 [11] [µM] | EC50 [12] [µM] | EC50 [13] [µM] | also measured |
| --- | --- | --- | --- | --- | --- | --- | --- | --- | --- | --- | --- | --- | --- | --- |
| Nc1nc(O)c2ncn(CSC(CO)CO)c2n1 | 6.9 | 50 to 100 | > 30 | 0.5 | 40.8 | > 100 | > 150 | 1.6 | > 50 | > 150 | > 500 | 0.4 | > 50 | – |
| CCCOC(=O)[C@H](C)NP(=O)(OCC(CCn1cnc2c(OC)nc(N)nc21)COP(=O)(N[C@@H](C)C(=O)OCCC)Oc1cccc2ccccc12)Oc1cccc2ccccc12 (some centres not stated) | 6.1 | 50 to 100 | – | > 100 | 40 | 4.9 | 20 | > 100 | 32 | 9.7 | 6.8 | > 100 | 8.1 | Drug metabolism [14]: Metabolite_Detected; Drug metabolism [15]: Metabolite_Detected |
| C[C@H](NP(=O)(OCC(CO)CCn1cnc2c(=O)[nH]c(N)nc21)Oc1ccccc1)C(=O)OCc1ccccc1 (some centres not stated) | 2.6 | 50 to 100 | > 20 | 16 | > 50 | > 100 | > 150 | ≥ 100 | > 50 | 10 | > 250 | 8 | 45 | – |
| Nc1nc(Cl)c2ncn(CCC(CO)CO)c2n1 | > 50 | 50 to 100 | > 60 | > 100 | > 50 | > 100 | > 150 | > 100 | > 50 | > 150 | 400 | > 100 | > 50 | – |
| C[C@H](NP(=O)(OCC(CO)OCn1cnc2c(=O)[nH]c(N)nc21)Oc1cccc2ccccc12)C(=O)OCc1ccccc1 (some centres not stated) | 9.5 | > 100 | 11 | 0.5 | 6.5 | – | 100 | 3 | 9.5 | 8 | – | 0.4 | 28.2 | – |
| CC(=O)OCC(CO)OCn1cnc2c(Cl)nc(N)nc21 (configuration not stated) | – | – | > 10 | – | – | – | > 150 | – | – | > 150 | ≥ 250 | – | – | – |
| C[C@H](NP(=O)(OCC(COP(=O)(N[C@@H](C)C(=O)OCc1ccccc1)Oc1ccccc1)SCn1cnc2c(=O)[nH]c(N)nc21)Oc1ccccc1)C(=O)OCc1ccccc1 (some centres not stated) | 23 | 50 to 100 | > 3 | > 100 | > 50 | > 100 | 21 | > 100 | > 50 | 24 | 77 | > 100 | > 50 | – |
| CC(C)OC(=O)[C@H](C)NP(=O)(OCC(CO)OCn1cnc2c(=O)[nH]c(N)nc21)Oc1cccc2ccccc12 (some centres not stated) | ≥ 23.5 | > 100 | – | 3 | 6.8 | > 50 | 150 | ≥ 75 | > 50 | 40 | 35 | 2 | ≥ 10.8 | Drug metabolism [16]: Metabolite_Notdetected; Drug metabolism [17]: Metabolite_Detected |
| COc1nc(N)nc2c1ncn2CCC(CO)COP(=O)(N[C@@H](C)C(=O)OCc1ccccc1)Oc1ccccc1 (some centres not stated) | 17.1 | 50 to 100 | 0.9 | 29 | 7.9 | ≥ 83 | 23 | 39 | 31.6 | 1.1 | 32 | 39 | 22.2 | selectivity ratio [18]: 2.1 |
| C[C@H](NP(=O)(OCC(CO)CCn1cnc2c(=O)[nH]c(N)nc21)Oc1cccc2ccccc12)C(=O)OCc1ccccc1 (some centres not stated) | 9.3 | 50 to 100 | – | 79 | > 50 | > 100 | 100 | > 100 | > 50 | 21 | 138 | 73 | > 50 | Drug metabolism [19]: Metabolite_Detected; Drug metabolism [20]: Metabolite_Detected |
| COc1nc(N)nc2c1ncn2CCC(CO)CO | 22.8 | 50 to 100 | > 30 | > 100 | > 50 | > 100 | > 150 | > 100 | > 50 | > 150 | 246 | > 100 | > 50 | – |
| Nc1nc(O)c2ncn(COC(CO)CO)c2n1 [GANCICLOVIR] | – | 100 to 350 | 5 | 0.04 | – | 273 | > 50 | – | – | > 50 | – | – | – | CC50 at 72 h [21]: > 100 µM |
| Nc1nc2c(ncn2CCC(CO)CO)c(=O)[nH]1 [PENCICLOVIR] | – | > 100 | 11 | – | > 50 | > 100 | > 150 | 4 | > 50 | > 150 | – | – | 10.2 | – |
